Where two headings read alike, the source gives them in different places.
What was measured:
[1] = biological target: rCB1 (Rattus norvegicus, UniProt P20272); experiment: Radioligand binding; conditions: for CB1 trans/cis ratio: ratio Ki(trans)/Ki(cis) at CB1; for Ki: cis photoisomer (irradiated with 366 nm UV light), rat brain membranes, 0.6 nM [3H]CP55940
[2] = biological target: hCB2 (Homo sapiens, UniProt P34972); experiment: Radioligand binding; conditions: hCB2-HEK membranes
[3] = format: physicochemical; conditions: for cis form at photostationary state: UV light at 366 nm, quantified by HPLC
How it was run: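 Photostationary states measured by UV/vis spectroscopy in 10 mm path cuvettes. Cis form produced by 366 nm irradiation; trans form by 454 nm blue light. HPLC chromatograms track isomer distribution at each stationary state. Repeated switching cycles check for photofatigue. Thermal stability of the cis form followed over >3 h in buffer pH 7.4 at 37 °C.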

[4] = biological target: hCB1 (Homo sapiens, UniProt P21554); format: cell-based
How it was run: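 CHO-K1 cells express hCB1 coupled through Gαq16, so receptor activation gives intracellular calcium mobilization. Calcium flux is monitored with calcium-5 fluorescent dye on an automated fluorescence plate reader. Antagonist apparent affinity (Ke) is derived from the functional response.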

Chain of hCB2 (P34972 whole entry): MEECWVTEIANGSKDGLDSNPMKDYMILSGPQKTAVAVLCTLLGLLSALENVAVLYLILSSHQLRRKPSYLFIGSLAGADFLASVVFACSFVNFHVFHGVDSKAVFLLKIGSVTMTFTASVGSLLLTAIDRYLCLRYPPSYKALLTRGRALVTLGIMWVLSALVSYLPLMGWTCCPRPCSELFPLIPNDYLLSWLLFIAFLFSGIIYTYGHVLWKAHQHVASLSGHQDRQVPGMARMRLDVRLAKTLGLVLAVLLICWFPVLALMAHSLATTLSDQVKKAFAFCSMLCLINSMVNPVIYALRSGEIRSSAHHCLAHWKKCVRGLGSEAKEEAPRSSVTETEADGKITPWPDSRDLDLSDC
Chain of rCB1 (P20272 whole entry): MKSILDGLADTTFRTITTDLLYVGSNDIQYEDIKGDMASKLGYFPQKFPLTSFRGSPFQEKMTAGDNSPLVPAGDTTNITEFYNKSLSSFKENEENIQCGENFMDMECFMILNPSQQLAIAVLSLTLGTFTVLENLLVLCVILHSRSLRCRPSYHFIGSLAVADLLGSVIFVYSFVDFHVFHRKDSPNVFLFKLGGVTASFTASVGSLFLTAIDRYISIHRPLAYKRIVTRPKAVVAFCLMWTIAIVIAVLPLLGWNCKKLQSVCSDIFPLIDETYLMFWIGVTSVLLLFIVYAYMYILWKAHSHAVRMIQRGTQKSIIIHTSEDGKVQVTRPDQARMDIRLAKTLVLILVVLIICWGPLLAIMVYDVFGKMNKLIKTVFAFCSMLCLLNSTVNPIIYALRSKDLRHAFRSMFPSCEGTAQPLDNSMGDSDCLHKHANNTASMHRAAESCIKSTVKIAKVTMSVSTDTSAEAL
Chain of hCB1 (P21554 whole entry): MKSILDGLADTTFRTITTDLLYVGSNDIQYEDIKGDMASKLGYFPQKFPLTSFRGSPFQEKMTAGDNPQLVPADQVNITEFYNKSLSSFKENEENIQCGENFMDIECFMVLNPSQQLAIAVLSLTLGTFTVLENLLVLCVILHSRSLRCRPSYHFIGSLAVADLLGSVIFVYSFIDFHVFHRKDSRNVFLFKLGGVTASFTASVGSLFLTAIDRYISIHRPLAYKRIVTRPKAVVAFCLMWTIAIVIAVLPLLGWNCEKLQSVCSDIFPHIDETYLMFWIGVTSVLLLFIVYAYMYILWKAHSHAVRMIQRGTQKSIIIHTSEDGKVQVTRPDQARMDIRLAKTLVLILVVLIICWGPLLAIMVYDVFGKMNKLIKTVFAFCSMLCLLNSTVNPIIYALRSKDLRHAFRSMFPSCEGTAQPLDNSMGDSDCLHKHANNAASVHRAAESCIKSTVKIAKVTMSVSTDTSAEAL

SMILES | CB1 trans/cis ratio [1] | Ki ([1]; read-out: CB1 (Ki ± SD)) | [3H]CP55950 displ at 10 μM (CB2) ([2]; cis photoisomer (366 nm)) | [3H]CP55950 displ at 10 μM (CB2) ([2]; trans photoisomer (454 nm)) | Ki ([1]; CB1 (Ki ± SD)) | [3H]CP55950 displ at 10 μM (CB2) ([2]; reference compound, no photoisomer) | cis form at photostationary state [3] | reversal in the photoconversion ([3]; after being stored in the dark for 2 h) | Kb [4] | thermal stability ([3]; buffer pH 7.4, 37 °C)
Cc1c(C(=O)NCc2cccc(/N=N/c3ccccc3)c2)nn(-c2ccc(Cl)cc2Cl)c1-c1ccc(Cl)cc1 [16b, 5-(4-Chlorophenyl)-1-(2,4-dichlorophenyl)-4-methyl-N-((3-[(1E)-2-phenyldiazen-1-yl]phenyl)methyl)pyrazole-3-carboxamide] | 1.23 | 311 ± 196 nM | <10% | 14% | – | – | – | – | – | –
Cc1ccccc1/N=N/c1c(C)c(C(=O)NN2CCCCC2)nn1-c1ccc(Cl)cc1Cl [9d, 1-(2,4-Dichlorophenyl)-4-methyl-5-[(1E)-2-(2-methylphenyl)diazen-1-yl]-N-(piperidin-1-yl)pyrazole-3-carboxamide] | 0.76 | – | 45% | 68% | 384 ± 40 nM | – | – | – | – | –
Cc1c(C(=O)NN2CCCCC2)nn(-c2ccc(Cl)cc2Cl)c1-c1ccc(Cl)cc1 [rimonabant, reference compound] | – | – | – | – | – | <10% | – | – | – | –
Cc1c(C(=O)NCc2ccc(/N=N/c3ccc4c(c3)COC4)cc2)nn(-c2ccc(Cl)cc2Cl)c1-c1ccc(Cl)cc1 [16d, 5-(4-Chlorophenyl)-1-(2,4-dichlorophenyl)-N-((4-[(1E)-2-(1,3-dihydro-2-benzofuran-5-yl)diazen-1-yl]phenyl)methyl)-4-methyl-1H-pyrazole-3-carboxamide] | 2.72 | – | <10% | 32% | 221 ± 109 nM | – | – | – | – | –
Cc1c(C(=O)NN2CCCCC2)nn(-c2ccc(Cl)cc2Cl)c1/N=N/c1cccc(Cl)c1Cl [9b, 1-(2,4-Dichlorophenyl)-4-methyl-5-[(E)-2-(2,3-dichlorophenyl)diazen-1-yl]-N-(piperidin-1-yl)-1H-pyrazole-3-carboxamide] | 0.83 | – | 61% | 81% | 716 ± 26 nM | – | approximately 50% | – | – | –
Cc1c(/N=N/c2cccc(Cl)c2Cl)nn(-c2ccc(Cl)cc2Cl)c1-c1ccc(Cl)cc1 [14b, 5-(4-Chlorophenyl)-1-(2,4-dichlorophenyl)-3-[(E)-2-(2,3-dichlorophenyl)diazen-1-yl]-4-methyl-1H-pyrazole] | – | – | 60% | 31% | 195 ± 63 nM | – | approximately 50% | – | – | –
Cc1cccc(/N=N/c2c(C)c(C(=O)NN3CCCCC3)nn2-c2ccc(Cl)cc2Cl)c1 [9e, 1-(2,4-Dichlorophenyl)-4-methyl-5-[(1E)-2-(3-methylphenyl)diazen-1-yl]-N-(piperidin-1-yl)-1H-pyrazole-3-carboxamide] | 0.60 | – | 46% | 65% | 679 ± 160 nM | – | – | – | – | –
Cc1c(C(=O)NCc2ccccc2/N=N/c2ccccc2)nn(-c2ccc(Cl)cc2Cl)c1-c1ccc(Cl)cc1 [16c, 5-(4-Chlorophenyl)-1-(2,4-dichlorophenyl)-4-methyl-N-((2-[(1E)-2-phenyldiazen-1-yl]phenyl)methyl)-1H-pyrazole-3-carboxamide] | 1.58 | 142 ± 28 nM | 14% | 46% | – | – | – | – | – | –
Cc1c(C(=O)NN2CCCCC2)nn(-c2ccc(Cl)cc2Cl)c1/N=N/c1ccccc1 [9a, 1-(2,4-Dichlorophenyl)-4-methyl-5-[(E)-2-phenyldiazen-1-yl]-N-(piperidin-1-yl)-1H-pyrazole-3-carboxamide] | 1.0 | – | 14% | 51% | 461 ± 337 nM | – | – | – | – | –
Cc1c(C(=O)NN2CCCCC2)nn(-c2ccc(Cl)cc2Cl)c1/N=N/c1ccc(Cl)cc1Cl [9c, 1-(2,4-Dichlorophenyl)-5-[(E)-2-(2,4-dichlorophenyl)diazen-1-yl]-4-methyl-N-(piperidin-1-yl)-1H-pyrazole-3-carboxamide] | 1.11 | – | 55% | 62% | 358 ± 62 nM | – | approximately 50% | 45% | – | –
Cc1c(C(=O)NCc2ccc(/N=N/c3ccccc3)cc2)nn(-c2ccc(Cl)cc2Cl)c1-c1ccc(Cl)cc1 [16a, 5-(4-Chlorophenyl)-1-(2,4-dichlorophenyl)-4-methyl-N-((4-[(1E)-2-phenyldiazen-1-yl]phenyl)methyl)-1H-pyrazole-3-carboxamide] | – | – | <10% | <10% | 29 ± 2.8 nM | – | – | – | ~85.3 nM | > 3 h
Cc1c(/N=N/c2ccccc2)nn(-c2ccc(Cl)cc2Cl)c1-c1ccc(Cl)cc1 [14a, 5-(4-Chlorophenyl)-1-(2,4-dichlorophenyl)-4-methyl-3-[(E)-2-phenyldiazen-1-yl]-1H-pyrazole] | 2.16 | – | 21% | <10% | 249 ± 155 nM | – | – | – | – | –

Source: article PMC9016771 (ACS chemical neuroscience, 2021)
